{"source": "ChEMBL document CHEMBL4837245", "about": "“Discovery of VU6028418: A Highly Selective and Orally Bioavailable M4 Muscarinic Acetylcholine Receptor Antagonist” (ACS Med Chem Lett, 2021)", "key": {"[1]": {"assay": "Volume of distribution at steady state in Sprague-Dawley rat at 1.0 mg/kg, iv measured upto 24 hrs by LC-MS/MS analysis", "type": "ADME, organism-based", "settings": "in vivo, read-out: Vdss", "procedure,_shortened": "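Pharmacokinetics in Sprague-Dawley rat, CD-1 mouse and beagle dog. Intravenous dose was 1 mg/kg in each species. Oral doses were given as a suspension: 10 mg/kg in rat, 3 mg/kg in mouse and dog. Each parameter is the mean of two to three animals.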"}, "[2]": {"assay": "AUC (0 to infinity) in Beagle dog at 3 mg/kg, po measured upto 24 hrs by LC-MS/MS analysis", "type": "ADME, organism-based, Canis lupus familiaris", "parameters": "route oral, dose 3 mg/kg, time <=24", "settings": "in vivo", "procedure,_shortened": "(§1)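 Single iv and oral (suspension) dosing; iv/po doses 1/10 mg/kg in SD rat, 1/3 mg/kg in CD-1 mouse and beagle dog. Plasma PK parameters are means from two to three animals per species.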"}, "[3]": {"assay": "Ratio of free drug concentration in CSF to plasma of Sprague-Dawley rat at 1 mg/kg, iv", "type": "ADME, organism-based"}, "[4]": {"assay": "Elimination half life in Beagle dog at 1 mg/kg, iv measured upto 24 hrs by LC-MS/MS analysis", "type": "ADME, organism-based, Canis lupus familiaris", "settings": "in vivo, read-out: beta t1/2 (converted)", "procedure,_shortened": "as §1"}, "Cytochrome P450 2C9": {"target": "Cytochrome P450 2C9 (Homo sapiens, UniProt P11712)", "sequence (P11712 whole entry)": "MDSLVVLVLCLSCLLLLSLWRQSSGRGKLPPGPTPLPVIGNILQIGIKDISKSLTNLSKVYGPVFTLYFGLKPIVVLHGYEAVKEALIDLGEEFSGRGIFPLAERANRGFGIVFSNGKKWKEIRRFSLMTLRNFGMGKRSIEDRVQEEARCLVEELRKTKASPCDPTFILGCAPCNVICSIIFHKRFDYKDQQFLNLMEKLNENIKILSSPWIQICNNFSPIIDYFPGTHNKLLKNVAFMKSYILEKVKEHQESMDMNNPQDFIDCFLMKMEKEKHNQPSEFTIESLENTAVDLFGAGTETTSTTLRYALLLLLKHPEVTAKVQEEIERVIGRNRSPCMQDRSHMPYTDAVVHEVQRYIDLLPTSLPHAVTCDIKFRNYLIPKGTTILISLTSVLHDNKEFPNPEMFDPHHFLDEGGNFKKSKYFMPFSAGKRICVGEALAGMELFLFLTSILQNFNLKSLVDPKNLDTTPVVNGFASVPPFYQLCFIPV", "assay": "Time dependent inhibition of CYP2C9 (unknown origin)", "type": "ADME"}, "[5]": {"assay": "Cmax in Beagle dog at 3 mg/kg, po measured upto 24 hrs by LC-MS/MS analysis", "type": "ADME, organism-based, Canis lupus familiaris", "parameters": "route oral, dose 3 mg/kg, time <=24", "settings": "in vivo", "procedure,_shortened": "as §1"}, "[6]": {"assay": "AUC (0 to infinity) in Sprague-Dawley rat at 10 mg/kg, po measured upto 24 hrs by LC-MS/MS analysis", "type": "ADME, organism-based", "parameters": "route oral, dose 10 mg/kg, time <=24", "settings": "in vivo", "procedure,_shortened": "as §1"}, "[7]": {"target": "T1, Muscarinic acetylcholine receptor M4 (Homo sapiens, UniProt P08173)", "T1 sequence (P08173 whole entry)": "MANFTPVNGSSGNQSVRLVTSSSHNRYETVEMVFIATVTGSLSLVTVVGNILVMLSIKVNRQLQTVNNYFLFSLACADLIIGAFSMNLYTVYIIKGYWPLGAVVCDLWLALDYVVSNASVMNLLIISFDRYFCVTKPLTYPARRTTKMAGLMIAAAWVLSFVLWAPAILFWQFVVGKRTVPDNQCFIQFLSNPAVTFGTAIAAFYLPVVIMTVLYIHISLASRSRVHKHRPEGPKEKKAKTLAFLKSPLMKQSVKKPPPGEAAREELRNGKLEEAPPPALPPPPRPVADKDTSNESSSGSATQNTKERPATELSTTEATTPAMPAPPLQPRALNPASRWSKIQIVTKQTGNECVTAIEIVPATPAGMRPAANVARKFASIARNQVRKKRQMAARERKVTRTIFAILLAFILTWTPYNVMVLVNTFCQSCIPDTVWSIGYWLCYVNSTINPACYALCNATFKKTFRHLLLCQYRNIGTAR", "assay": "Antagonist activity at human muscarinic acetylcholine M4 receptor expressed in CHO cells assessed as inhibition of acetylcholine-induced calcium mobilization", "type": "functional, cell-based", "settings": "read-out: IC50"}, "Cytochrome P450 2D6": {"target": "Cytochrome P450 2D6 (Homo sapiens, UniProt P10635)", "sequence (P10635 whole entry)": "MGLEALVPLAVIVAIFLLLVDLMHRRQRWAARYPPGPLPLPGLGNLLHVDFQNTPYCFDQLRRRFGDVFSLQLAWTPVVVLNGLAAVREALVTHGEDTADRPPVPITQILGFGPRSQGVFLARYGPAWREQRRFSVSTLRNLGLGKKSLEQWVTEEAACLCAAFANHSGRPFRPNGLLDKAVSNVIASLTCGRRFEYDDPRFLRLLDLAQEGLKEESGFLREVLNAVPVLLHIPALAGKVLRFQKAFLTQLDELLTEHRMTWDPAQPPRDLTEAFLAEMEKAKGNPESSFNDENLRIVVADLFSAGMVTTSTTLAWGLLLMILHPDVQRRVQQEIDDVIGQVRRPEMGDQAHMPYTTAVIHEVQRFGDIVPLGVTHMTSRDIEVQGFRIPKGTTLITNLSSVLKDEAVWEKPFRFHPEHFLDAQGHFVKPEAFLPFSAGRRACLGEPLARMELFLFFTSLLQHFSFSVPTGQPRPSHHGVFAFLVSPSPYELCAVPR", "assay": "Time dependent inhibition of CYP2D6 (unknown origin)", "type": "ADME"}, "[8]": {"assay": "Clearance in Beagle dog plasma at 1.0 mg/kg, iv measured upto 24 hrs by LC-MS/MS analysis", "type": "ADME, organism-based, Canis lupus familiaris", "procedure,_shortened": "as §1"}, "[9]": {"assay": "Ratio of free drug concentration in brain to plasma of rat at 1 mg/kg, po after 1 hr", "type": "ADME, organism-based", "procedure,_shortened": "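At the end of the catalepsy study, 1 h after a 1 mg/kg oral dose in rats, total brain/plasma (Kp) and unbound brain/plasma (Kp,uu) ratios were determined.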"}, "CYP2B6": {"target": "CYP2B6 (Homo sapiens, UniProt P20813)", "sequence (P20813 whole entry)": "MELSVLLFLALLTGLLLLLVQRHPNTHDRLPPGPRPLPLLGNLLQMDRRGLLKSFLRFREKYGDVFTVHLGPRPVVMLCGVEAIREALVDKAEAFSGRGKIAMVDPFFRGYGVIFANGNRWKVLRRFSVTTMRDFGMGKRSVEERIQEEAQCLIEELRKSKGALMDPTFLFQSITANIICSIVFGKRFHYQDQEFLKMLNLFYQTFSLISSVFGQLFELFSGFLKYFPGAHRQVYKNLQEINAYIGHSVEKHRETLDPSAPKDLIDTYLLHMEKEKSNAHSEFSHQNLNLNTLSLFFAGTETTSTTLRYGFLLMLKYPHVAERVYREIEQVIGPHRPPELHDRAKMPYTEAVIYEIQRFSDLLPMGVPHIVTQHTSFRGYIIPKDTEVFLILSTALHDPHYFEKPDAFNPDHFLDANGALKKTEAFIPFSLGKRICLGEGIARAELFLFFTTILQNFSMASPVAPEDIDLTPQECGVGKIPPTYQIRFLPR", "assay": "Induction of CYP2B6 in human hepatocytes", "type": "ADME, cell-based, Hepatocyte"}, "[10]": {"assay": "Elimination half life in Sprague-Dawley rat at 1 mg/kg, iv measured upto 24 hrs by LC-MS/MS analysis", "type": "ADME, organism-based", "settings": "in vivo, read-out: beta t1/2 (converted)", "procedure,_shortened": "as §1"}, "[11]": {"target": "Muscarinic acetylcholine receptor M1 (Homo sapiens, UniProt P11229)", "sequence (P11229 whole entry)": "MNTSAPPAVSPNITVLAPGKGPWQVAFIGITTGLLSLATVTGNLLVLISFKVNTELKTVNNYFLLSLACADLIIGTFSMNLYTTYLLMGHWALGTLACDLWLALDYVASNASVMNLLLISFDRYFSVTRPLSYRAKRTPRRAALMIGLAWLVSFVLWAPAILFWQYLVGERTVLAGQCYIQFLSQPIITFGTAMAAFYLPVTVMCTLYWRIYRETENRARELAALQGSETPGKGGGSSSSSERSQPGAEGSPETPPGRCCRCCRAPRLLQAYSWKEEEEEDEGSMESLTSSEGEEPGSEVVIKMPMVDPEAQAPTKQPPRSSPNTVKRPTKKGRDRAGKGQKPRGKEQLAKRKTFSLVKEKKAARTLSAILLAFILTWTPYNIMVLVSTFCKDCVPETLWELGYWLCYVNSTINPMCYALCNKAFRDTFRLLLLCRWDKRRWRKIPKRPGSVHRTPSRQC", "assay": "Antagonist activity at human muscarinic M1 receptor expressed in CHO cells co-expressing Gqi5 assessed as inhibition of acetylcholine-induced calcium mobilization", "type": "functional", "procedure,_shortened": "(§2)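 CHO cells stably transfected with the given human mAChR subtype. Compound added before an EC80 concentration of acetylcholine; antagonism read as calcium mobilization. One independent determination in triplicate.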"}, "[12]": {"target": "Sigma non-opioid intracellular receptor 1 (Homo sapiens, UniProt Q99720)", "sequence (Q99720 whole entry)": "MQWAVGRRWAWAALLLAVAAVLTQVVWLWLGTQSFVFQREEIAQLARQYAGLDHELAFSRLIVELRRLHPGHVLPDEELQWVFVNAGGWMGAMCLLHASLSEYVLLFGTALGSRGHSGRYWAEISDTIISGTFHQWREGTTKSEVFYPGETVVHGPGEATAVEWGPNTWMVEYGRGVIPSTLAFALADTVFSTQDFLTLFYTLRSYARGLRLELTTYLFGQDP", "assay": "Inhibition of human sigma1 receptor by radioligand binding assay"}, "[13]": {"target": "Muscarinic acetylcholine receptor M5 (Homo sapiens, UniProt P08912)", "sequence (P08912 whole entry)": "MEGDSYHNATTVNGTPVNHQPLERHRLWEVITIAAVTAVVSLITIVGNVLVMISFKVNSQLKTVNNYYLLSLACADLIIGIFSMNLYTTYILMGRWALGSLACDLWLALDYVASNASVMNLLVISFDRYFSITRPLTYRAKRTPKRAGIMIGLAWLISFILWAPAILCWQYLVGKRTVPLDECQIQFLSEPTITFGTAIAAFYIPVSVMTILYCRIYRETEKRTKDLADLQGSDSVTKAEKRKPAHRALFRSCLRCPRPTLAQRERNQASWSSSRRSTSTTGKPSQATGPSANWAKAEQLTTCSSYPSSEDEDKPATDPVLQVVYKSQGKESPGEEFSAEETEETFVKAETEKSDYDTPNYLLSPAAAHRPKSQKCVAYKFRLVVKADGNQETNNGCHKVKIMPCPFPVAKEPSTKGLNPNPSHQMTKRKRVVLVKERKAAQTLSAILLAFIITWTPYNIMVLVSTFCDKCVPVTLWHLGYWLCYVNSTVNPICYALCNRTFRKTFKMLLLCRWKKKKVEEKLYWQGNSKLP", "assay": "Antagonist activity at human muscarinic M5 receptor expressed in CHO cells co-expressing Gqi5 assessed as inhibition of acetylcholine-induced calcium mobilization", "type": "functional", "procedure,_shortened": "as §2"}}, "data": [{"smiles": "Fc1cc(F)c(F)c(-c2ccc(N[C@H]3C[C@@H]4CN(CC5CCOCC5)C[C@@H]4C3)nn2)c1", "values": [{"measurement": "Vd", "setting": "[1]", "value": 6.7, "unit": "L/kg"}, {"measurement": "AUC", "setting": "[2]", "value": 1.1, "unit": "µg·h/mL"}, {"measurement": "Kp uu", "setting": "[3]", "value": 0.24}, {"measurement": "half-life", "setting": "[4]", "value": 15, "unit": "h"}, {"measurement": "IC50", "setting": "Cytochrome P450 2C9", "value": "> 100", "unit": "µM"}, {"measurement": "Cmax", "setting": "[5]", "value": 0.07, "unit": "µg/mL"}, {"measurement": "AUC", "setting": "[6]", "value": 30, "unit": "µg·h/mL"}, {"measurement": "IC50", "setting": "[7]", "value": 0.0041, "unit": "µM"}, {"measurement": "IC50", "setting": "Cytochrome P450 2D6", "value": "> 100", "unit": "µM"}, {"measurement": "clearance", "setting": "[8]", "value": 2.58, "unit": "L/h/kg"}, {"measurement": "Kp uu at 1 h", "setting": "[9]", "value": 0.32}, {"measurement": "EC50", "setting": "CYP2B6", "value": 1.9, "unit": "µM"}, {"measurement": "half-life", "setting": "[10]", "value": 13, "unit": "h"}, {"measurement": "IC50", "setting": "[11]", "value": "> 10", "unit": "µM"}, {"measurement": "Ki", "setting": "[12]", "value": 0.0169, "unit": "µM"}, {"measurement": "IC50", "setting": "[13]", "value": "> 10", "unit": "µM"}]}]}
